Reference: ChEMBL document CHEMBL1152730, “Non-peptidic substrate-mimetic inhibitors of Akt as potential anti-cancer agents” (Bioorg Med Chem, 2009)
Numbered stars: 1 amine (or outer) side, 2 acyl side, 3 side chain; on linkers, the order of the positions; unused ones are H or OH. Square brackets hold non-standard residues; d marks the D form. Peptide text beside a SMILES is read from it. * marks the point of attachment. X2 = O=C(c1ccc(N[*:1])cc1-c1cccc2ccccc12)[*:2]; X1 = O=C(c1ccc(N[*:1])c(-c2ccccc2)c1)[*:2]; X3 = O=C(c1ccc(N[*:1])cc1-c1ccccc1)[*:2]; X4 = Cc1cc(C(=O)[*:2])ccc1N[*:1]; NHBn = c1ccc(CN*)cc1

The molecules below were run against RAC-alpha serine/threonine-protein kinase (Homo sapiens, UniProt P31749) (assay: Inhibition of Akt1 by fluorescence polarization assay).
RAC-alpha serine/threonine-protein kinase, sequence (P31749 whole entry): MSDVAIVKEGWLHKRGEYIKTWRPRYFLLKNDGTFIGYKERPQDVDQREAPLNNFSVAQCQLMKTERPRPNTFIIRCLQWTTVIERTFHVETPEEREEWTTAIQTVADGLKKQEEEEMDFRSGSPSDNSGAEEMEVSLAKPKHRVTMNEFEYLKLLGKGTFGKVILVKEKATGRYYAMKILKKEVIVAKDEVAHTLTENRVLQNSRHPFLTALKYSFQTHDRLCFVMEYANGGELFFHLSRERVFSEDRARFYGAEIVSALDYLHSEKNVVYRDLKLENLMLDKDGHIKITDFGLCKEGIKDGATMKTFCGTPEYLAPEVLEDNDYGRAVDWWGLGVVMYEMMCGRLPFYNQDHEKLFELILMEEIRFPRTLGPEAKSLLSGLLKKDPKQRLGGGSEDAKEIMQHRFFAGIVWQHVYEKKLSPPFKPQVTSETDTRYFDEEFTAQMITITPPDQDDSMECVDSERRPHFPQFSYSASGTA
Summary of the method: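 Substrate 100 nM 5FAM-labelled GSK3-derived peptide, ATP 5 μM, inhibitor added from DMSO stock. Incubated 1 h at room temperature, then quenched with IMAP binding solution. Phosphorylation read by fluorescence polarization; IC50 determined.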

IC50 [µM]	SMILES
17	CC(C)c1ccc(CN(Cc2ccc(C(C)C)cc2)c2ccc(NC(=O)c3ccc(NC(=O)CNC(=N)N)c(-c4ccc5ccccc5c4)c3)cc2)cc1
52	CC(C)c1ccc(-c2cc(C(=O)Nc3ccc(N(Cc4ccccc4)Cc4ccccc4)cc3)ccc2NCCNC(=N)N)cc1
23	N=C(N)NCCNc1ccc(C(=O)Nc2ccc(N(Cc3ccc4ccccc4c3)Cc3ccc4ccccc4c3)cc2)cc1-c1ccccc1
19	N#Cc1ccc(CN(Cc2ccc(C#N)cc2)c2ccc(NC(=O)c3ccc(NCCNC(=N)N)c(-c4ccccc4)c3)cc2)cc1
43	N=C(N)NCCNc1ccc(C(=O)Nc2ccc(N(Cc3cccc4ccccc34)Cc3cccc4ccccc34)cc2)cc1-c1ccccc1
158	COC(=O)c1ccc(-c2cc(C(=O)Nc3ccc(N(Cc4ccccc4)Cc4ccccc4)cc3)ccc2NCCNC(=N)N)cc1
83	N=C(N)NCCNc1ccc(C(=O)Nc2ccc(N(Cc3ccccc3)Cc3ccccc3)cc2)cc1-c1ccc(-c2ccccc2)cc1
84	N=C(N)NCCNc1ccc(C(=O)Nc2ccc(N(Cc3ccc(-c4ccccc4)cc3)Cc3ccc(-c4ccccc4)cc3)cc2)cc1-c1ccccc1
50	CC(=O)NCC(=O)N[C@@H](CCCNC(=N)N)C(=O)N1CCC[C@H]1C(=O)N[C@@H](CCCNC(=N)N)C(=O)Nc1ccc(C(=O)N[C@H](C(=O)N[C@@H](Cc2ccccc2)C(=O)NCc2ccccc2)C(C)C)cc1C (Ac-GRPR[X4]VF-NHBn)

Further lines, the molecule ahead of its results:

SMILES	IC50 [µM]
CC(=O)N[C@@H](CCCNC(=N)N)C(=O)Nc1ccc(C(=O)N[C@H](C(=O)N[C@@H](Cc2ccccc2)C(=O)NCc2ccccc2)C(C)C)cc1-c1ccccc1	288
N=C(N)NCCNc1ccc(C(=O)Nc2ccc(N(Cc3ccccc3)Cc3ccccc3)cc2)cc1-c1ccccc1	84
N=C(N)NCCNc1ccc(C(=O)Nc2ccc(N(Cc3ccccc3)Cc3ccccc3)cc2)cc1-c1ccc2ccccc2c1	44
N#Cc1ccc(CN(Cc2ccc(C#N)cc2)c2ccc(NC(=O)c3ccc(NC(=O)CNC(=N)N)c(-c4ccc5ccccc5c4)c3)cc2)cc1	12
Cc1ccc(CN(Cc2ccc(C)cc2)c2ccc(NC(=O)c3ccc(NCCNC(=N)N)c(-c4ccccc4)c3)cc2)cc1	215
CC(C)c1ccc(CN(Cc2ccc(C(C)C)cc2)c2ccc(NC(=O)c3ccc(NCCNC(=N)N)c(-c4ccc5ccccc5c4)c3)cc2)cc1	38
N=C(N)NCCNc1ccc(C(=O)Nc2ccc(N(Cc3ccc(F)cc3)Cc3ccc(F)cc3)cc2)cc1-c1ccccc1	55
N#Cc1ccc(CN(Cc2ccc(C#N)cc2)c2ccc3[nH]c(-c4ccc(NC(=O)CN=C(N)N)cc4)cc3c2)cc1	32
CC(C)c1ccc(CN(Cc2ccc(C(C)C)cc2)c2ccc(NC(=O)c3ccc(NCCNC(=N)N)c(-c4ccccc4)c3)cc2)cc1	28
N#Cc1ccc(-c2cc(C(=O)Nc3ccc(N(Cc4ccccc4)Cc4ccccc4)cc3)ccc2NCCNC(=N)N)cc1	78
CC(=O)Nc1ccc(-c2cc(C(=O)Nc3ccc(N(Cc4ccccc4)Cc4ccccc4)cc3)ccc2NCCNC(=N)N)cc1	253
NC(N)=NCC(=O)Nc1ccc(-c2cc3cc(N(Cc4ccccc4)Cc4ccccc4)ccc3[nH]2)cc1	126
CC(=O)N[C@@H](CCCNC(=N)N)C(=O)Nc1ccc(C(=O)Nc2ccc3c(c2)c(=O)n(Cc2ccccc2)c(=O)n3Cc2ccccc2)cc1	232
Cc1cccc(CN(Cc2cccc(C)c2)c2ccc(NC(=O)c3ccc(NCCNC(=N)N)c(-c4ccccc4)c3)cc2)c1	152
CC(=O)N[C@@H](CCCNC(=N)N)C(=O)Nc1ccc(C(=O)Nc2ccc3c(=O)n(Cc4ccccc4)c(=O)n(Cc4ccccc4)c3c2)cc1	112
CC(=O)N[C@@H](CCCNC(=N)N)C(=O)Nc1ccc(C(=O)N[C@H](C(=O)N[C@@H](Cc2ccccc2)C(=O)NCc2ccccc2)C(C)C)c(-c2ccccc2)c1	173
N#Cc1ccc(CN(Cc2ccc(C#N)cc2)c2ccc(NC(=O)c3ccc(NCCNC(=N)N)c(-c4ccc5ccccc5c4)c3)cc2)cc1	17
N=C(N)NCCNc1ccc(C(=O)Nc2ccc(N(Cc3ccccc3)Cc3ccccc3)cc2)cc1	96
CC(=O)NCC(=O)N[C@@H](CCCNC(=N)N)C(=O)N1CCC[C@H]1C(=O)N[C@@H](CCCNC(=N)N)C(=O)Nc1ccc(C(=O)N[C@H](C(=O)N[C@@H](Cc2ccccc2)C(=O)NCc2ccccc2)C(C)C)cc1-c1ccccc1 (Ac-GRPR[X1]VF-NHBn)	> 500
CC(=O)NCC(=O)N[C@@H](CCCNC(=N)N)C(=O)N1CCC[C@H]1C(=O)N[C@@H](CCCNC(=N)N)C(=O)Nc1ccc(C(=O)N[C@H](C(=O)N[C@@H](Cc2ccccc2)C(=O)NCc2ccccc2)C(C)C)c(-c2cccc3ccccc23)c1 (Ac-GRPR[X2]VF-NHBn)	78
CC(=O)NCC(=O)N[C@@H](CCCNC(=N)N)C(=O)N1CCC[C@H]1C(=O)N[C@@H](CCCNC(=N)N)C(=O)Nc1ccc(C(=O)N[C@H](C(=O)N[C@@H](Cc2ccccc2)C(=O)NCc2ccccc2)C(C)C)c(-c2ccccc2)c1 (Ac-GRPR[X3]VF-NHBn)	16
